Test results reported in PubChem BioAssay.
Calls of active or inactive are those of the source.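 Rule for the calls, unless noted: active = viability loss from added drug above about 55%, and viability with drug at most 40%, in both replicates (limit read from the data, passing the limit was not always enough); inconclusive = both conditions met in only one replicate; inactive = neither replicate meets both conditions.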

Columns and labels:
[1] = reduced viability of SK-BR-3 breast cancer cells – cell-based, 24 h, human, pilot screen (AID 572;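 active = viability at or below 10% of carrier control in both of two separate runs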;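 note: compound exposure lasted between 18 and 24 h rather than exactly 24 h; 100% = carrier-treated control wells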); settings: SK-BR-3 viability, CellTiter-Glo luminescence, at 10 µM, stronger effect = lower value
[2] = HUVEC growth inhibition – cell-based, human, primary screen (AID 575;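 active = viability at or below 30% in both replicate assays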;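 note: 100% = median of untreated cell wells with 0.1% DMSO on each plate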); settings: HUVEC proliferation, CellTiter-Glo luminescence, 72 h; at 10 µM; stronger effect = lower value
How it was run: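 System – primary HUVEC, no more than 12 passages · Medium – Low-serum (2% FBS) EBM, supplemented · Times – 72 h exposure, 37 °C, 5% CO2, 30 min RT equilibration · Measured by – luminescent ATP assay · Read-out – % viability relative to median vehicle-well signal on each plate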

[3] = H69AR cell proliferation blockers – human, duplicate replicates, primary screen (AID 580;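 active = viability at or under a set limit in both replicates, limit being median viability minus 3 SD, cut at about 48% in these data, passing the limit was not always enough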;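 note: 100% = mean luminescence of untreated wells and 0% = no signal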); settings: H69AR lung tumor cells viability, ATP luminescence, 72 h; at 10 µM; stronger effect = lower value
[4] = MRP1 drug-resistance reversers in H69AR cells – cell-based, doxorubicin co-treatment, pilot screen (AID 601); settings: CellTiter-Glo, 72 h, at 10 µM; for differential viability (reversal): stronger effect = higher value
[5] = yeast transport mutant growth inhibition pilot in 384-well plates, post-Golgi transport modulator project (AID 636; in the data active = inhibition above about 31%); settings: absorbance 615 nm, about 18 h, stronger effect = higher value
[6] = growth suppression of yeast trafficking mutant, preliminary HTS, modulators of trafficking downstream of Golgi apparatus project, 1536-format plate, OD 615 nm (AID 637; in the data active = inhibition above about 30%); settings: yeast transport mutant growth, absorbance 615 nm, 18 h; stronger effect = higher value
[7] = H69AR cells + 2 uM doxorubicin, measured here: viability with 2 uM doxorubicin, stronger effect = lower value
[8] = H69AR cells, compound alone cytotoxicity

| Compound | viability [1] | viability [2] | viability [3] | differential viability (reversal) ([4]; H69AR cells + 2 uM doxorubicin) | viability [4, 7] [%] | viability [4, 8] [%] | inhibition [5] | inhibition [6] |
| --- | --- | --- | --- | --- | --- | --- | --- | --- |
| Cc1[nH]nc2c1C(CCc1ccccc1)C(C#N)=C(N)O2 (configuration not stated) | 104% (inactive) | 94.2% (inactive) | 90.2% (inactive) | -2.73% (inactive) | 92.9 | 90.2 | 4.11% (inactive) | 15.8% (inactive) |
| CCOc1ccccc1-c1nc(-c2ccc(C)nc2OC)no1 | 123% (inactive) | 95.9% (inactive) | 81.9% (inactive) | -0.315% (inactive) | 82.2 | 81.9 | -0.78% (inactive) | 5.74% (inactive) |
| COc1cccc(NC(=O)C2C3C=CC4(O3)C2C(=O)N(C(C)C)C4C(=O)NC2CCCCC2C)c1 (configuration not stated) | 111% (inactive) | 105% (inactive) | 96.9% (inactive) | 8.79% (inactive) | 88.1 | 96.9 | 0.26% (inactive) | -4.92% (inactive) |
| Cc1cn(C2CC3OCC3O2)c(=O)[nH]c1=O (configuration not stated) | 101% (inactive) | 110% (inactive) | 94.2% (inactive) | -4.39% (inactive) | 98.5 | 94.2 | -7.12% (inactive) | -16.2% (inactive) |
| Cc1nn(-c2ccccc2)c2[nH]c(C(F)(F)F)cc(=O)c12 | 131% (inactive) | 95.6% (inactive) | 108% (inactive) | -10.8% (inactive) | 118 | 108 | -5.62% (inactive) | 4.36% (inactive) |
| Cc1ccc2c(c1)N(CC(=O)N1CCCCC1c1cccnc1)C(=O)CO2 (configuration not stated) | 106% (inactive) | 99.8% (inactive) | 95% (inactive) | -4.01% (inactive) | 99 | 95 | -2.84% (inactive) | -5.82% (inactive) |
| CSc1nnc(-c2cnccn2)n1Cc1ccccc1 | 96% (inactive) | 92.5% (inactive) | 102% (inactive) | 6.43% (inactive) | 95.7 | 102 | -2.88% (inactive) | 0.73% (inactive) |
| C[N+](C)(C)CCCCCCCCCC[N+](C)(C)C | 106% (inactive) | 100% (inactive) | 104% (inactive) | 13.9% (inactive) | 90 | 104 | 1.69% (inactive) | -1.5% (inactive) |
| CC(=O)OCC(=O)[C@H]1CC[C@H]2[C@@H]3CC=C4C[C@@H](O)CC[C@]4(C)[C@H]3CC[C@]12C | 87% (inactive) | 44.3% (inactive) | 96.8% (inactive) | 4.54% (inactive) | 92.3 | 96.8 | -0.65% (inactive) | 44.5% (active) |
| CCOc1cc2[nH]c(=O)n(CCCCC(=O)NCc3ccco3)c(=O)c2cc1OCC | 88% (inactive) | 90.7% (inactive) | 82.5% (inactive) | -12.7% (inactive) | 95.3 | 82.5 | -2.34% (inactive) | 1.97% (inactive) |
| CCOc1ccccc1CN(Cc1ccco1)S(=O)(=O)c1ccc(-n2cnnn2)c(OC)c1 | 82.5% (inactive) | 54.7% (inactive) | 6.69% (active) | -67.4% (inactive) | 74.1 | 6.69 | -3.7% (inactive) | -2.06% (inactive) |
| CN(CC(=O)N1CCCc2c1c(=O)oc1ccc(O)cc21)Cc1ccccc1 | 95% (inactive) | 87.6% (inactive) | 90% (inactive) | -3.29% (inactive) | 93.3 | 90 | -7.3% (inactive) | 0.36% (inactive) |
| c1ccc2c(-c3nc(-c4ccncc4)no3)cccc2c1 | 56% (inactive) | 86.4% (inactive) | 102% (inactive) | 5.25% (inactive) | 96.3 | 102 | -5.89% (inactive) | 10.6% (inactive) |
| O=C(NCC1CCCO1)c1ccc(C(=O)NCC2CCCO2)cc1 (configuration not stated) | 97% (inactive) | 108% (inactive) | 113% (inactive) | 11.3% (inactive) | 101 | 113 | -6.76% (inactive) | -4% (inactive) |
| COC(=O)CCN(C(=O)c1ccc2c(c1)OCO2)c1ccccn1 | 96% (inactive) | 93.6% (inactive) | 98.5% (inactive) | 7.88% (inactive) | 90.7 | 98.5 | -8.22% (inactive) | 0.55% (inactive) |
| CCOC(=O)CC(=O)CSc1nc(-c2cccnc2)ccc1C#N | 118% (inactive) | 98.6% (inactive) | 68.4% (inactive) | -24% (inactive) | 92.4 | 68.4 | -3.97% (inactive) | 0% (inactive) |
| CCN(CC(=O)Nc1ccc2c(c1)CCC2)Cc1nc2ccccc2c(=O)[nH]1 | 77% (inactive) | 81.8% (inactive) | 71.5% (inactive) | -13.7% (inactive) | 85.2 | 71.5 | -2.6% (inactive) | 4.73% (inactive) |
| Cn1nc(-c2ccc(N3CCCCC3)c(NC(=O)c3ccco3)c2)c2ccccc2c1=O | 107% (inactive) | 56.2% (inactive) | 32.3% (active) | 11.6% (inactive) | 20.8 | 32.3 | 1.6% (inactive) | 4.35% (inactive) |
| C=CCNC(=O)C1CC(=O)N(c2ccc(OCC(=O)Nc3ccc(OC)cc3)cc2)C1 (configuration not stated) | 99% (inactive) | 112% (inactive) | 108% (inactive) | 5.12% (inactive) | 103 | 108 | -0.81% (inactive) | -0.18% (inactive) |
| O=C(CCCSc1nc2ccccc2s1)NC1=NCCS1 | 86% (inactive) | 102% (inactive) | 93.7% (inactive) | -4.02% (inactive) | 97.8 | 93.7 | -7.53% (inactive) | 1.82% (inactive) |
| O=C(Nc1ccc(Cl)c(C(F)(F)F)c1)N1CCCC(O)C1 (configuration not stated) | 98% (inactive) | 107% (inactive) | 105% (inactive) | 20.9% (inactive) | 83.6 | 105 | -0.78% (inactive) | -6.23% (inactive) |
| CN1CCN(C2=Nc3ccccc3Oc3ccc(Cl)cc32)CC1 | 80% (inactive) | 59.7% (inactive) | 73.6% (inactive) | 48.3% (inactive) | 25.3 | 73.6 | -3.38% (inactive) | -1.83% (inactive) |
| CCn1c(SCC(=O)C(C)(C)C)nnc1-c1cnccn1 | 81% (inactive) | 107% (inactive) | 105% (inactive) | 15.9% (inactive) | 89.2 | 105 | -3.7% (inactive) | -9.35% (inactive) |
| COc1cccc(NC(=O)N2CCCC2C(=O)Nc2ccc3c(c2)OCO3)c1 (configuration not stated) | 106% (inactive) | 114% (inactive) | 96.3% (inactive) | 16.1% (inactive) | 80.2 | 96.3 | -5.33% (inactive) | -4.55% (inactive) |
